Active and inactive are the calls of the source. No cut-off for these calls is given here.
Key:
[1] = Cytotoxicity against chinese hamster RT16 cells expressing human FRalpha after 96 hrs by CellTitre-Blue fluorescence assay; type: functional, cell-based; conditions: Cricetulus griseus, RT16, 96 h
Outline: (§1)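 CHO sublines were grown in FF-RPMI/DFBS; transfectants were maintained with G418. Cells were exposed to antifolate (0–1 μM) for 96 h at 37 °C with 2 nM LCV (RT16) or 25 nM LCV (R2/PCFT4). PC43-10 cells were grown in standard RPMI1640/DFBS instead. FRα specificity was tested by adding 200 nM folic acid. Viable cells were read by CellTiter-Blue fluorescence (ex 560/em 590), and IC50 was taken from dose–response curves; means of 3–10 experiments.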

KB [2] = assay: Cytotoxicity against human KB cells expressing human RFC/FRalpha/PCFT assessed as depletion of ATP pools at 1 uM after 24 hrs by ion-pair HPLC analysis; type: functional
Outline: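 KB cells in FF-RPMI/10% DFBS with 2 mM glutamine and 2 nM LCV were exposed to 1 μM drug for 24 h. They were trypsinized and washed, and nucleotides were extracted. ATP was quantified by reversed-phase ion-pair HPLC on a C18 column. Results are means ± standard errors.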

[3] = Cytotoxicity against chinese hamster R2(VC) cells after 96 hrs by CellTitre-Blue fluorescence assay; type: functional, cell-based; conditions: Cricetulus griseus; outline: as §1
KB [4] = assay: Cell cycle arrest in human KB cells after 48 hrs by propidium iodide staining-based flow cytometry; type: functional
Outline: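 KB cells exposed to 1 μM drug for 48 h in FF-RPMI with 10% DFBS and 2 nM LCV, harvested by trypsin and fixed in ice-cold ethanol. Stained with 50 μg/mL PI plus 100 μg/mL RNase for at least 20 min at room temperature in the dark. Flow cytometry counted at least 10 000 events. G1/G0, S, G2/M and sub-G1 fractions were fitted by Watson Pragmatic model.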

[5] = Cytotoxicity against chinese hamster PC43-10 cells expressing human RFC after 96 hrs by CellTitre-Blue fluorescence assay; type: functional, cell-based; conditions: Cricetulus griseus, PC43-10, 96 h; outline: as §1
KB [6] = assay: Cytotoxicity against human KB cells expressing human RFC/FRalpha/PCFT after 96 hrs by CellTitre-Blue fluorescence assay; type: functional, cell-based
Outline: (§2)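 KB cells were grown in FF-RPMI with DFBS and 2 nM LCV, exposed to antifolate (0–1 μM) for 96 h at 37 °C, and read by CellTiter-Blue fluorescence. IC50 was taken from dose–response curves relative to untreated cells. Protection arms added adenosine 60 μM, thymidine 10 μM, AICA 320 μM, or folic acid 200 nM. Means of 3–10 experiments.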

R2 [7] = assay: Cytotoxicity against chinese hamster R2 cells expressing human PCFT4 after 96 hrs by CellTitre-Blue fluorescence assay; type: functional, cell-based, Cricetulus griseus; conditions: R2, 96 h
KB [8] = assay: Cell cycle arrest in human KB cells assessed as accumulation at G1/G0 phase at 1 uM after 96 hrs by propidium iodide staining-based flow cytometry (reference value: 67.4%); type: functional
R2 [9] = assay: Cytotoxicity against chinese hamster R2 cells after 96 hrs by CellTitre-Blue fluorescence assay; conditions: Cricetulus griseus, R2, 96 h
[10] = molecular target: Folate receptor alpha (Homo sapiens) (UniProt P15328); assay: Displacement of [3H]folic acid from human FRalpha expressed in chinese hamster RT16 cells after 15 mins by scintillation counting analysis; type: cell-based
Outline: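 FRα-expressing RT16 CHO cells (~1.5 × 10^6) were grown as monolayers. Bound folates were stripped with ice-cold acetate buffer (pH 3.5), then neutralised with HEPES-buffered saline (pH 7.4). Cells were then competed with [3H]folic acid against graded unlabelled ligand. Bound label read by scintillation, normalised to Folin-phenol protein (pmol/mg). Relative affinity = inverse molar ratio for 50% displacement, folic acid set at 1. Three experiments.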

[11] = molecular target: T1, Reduced folate transporter (Homo sapiens) (UniProt P41440); assay: Inhibition of human RFC expressed in chinese hamster PC43-10 cells assessed as reduction of [3H]MTX uptake at 10 uM after 48 hrs by scintillation counting analysis relative to control; type: cell-based
T1 sequence (whole entry): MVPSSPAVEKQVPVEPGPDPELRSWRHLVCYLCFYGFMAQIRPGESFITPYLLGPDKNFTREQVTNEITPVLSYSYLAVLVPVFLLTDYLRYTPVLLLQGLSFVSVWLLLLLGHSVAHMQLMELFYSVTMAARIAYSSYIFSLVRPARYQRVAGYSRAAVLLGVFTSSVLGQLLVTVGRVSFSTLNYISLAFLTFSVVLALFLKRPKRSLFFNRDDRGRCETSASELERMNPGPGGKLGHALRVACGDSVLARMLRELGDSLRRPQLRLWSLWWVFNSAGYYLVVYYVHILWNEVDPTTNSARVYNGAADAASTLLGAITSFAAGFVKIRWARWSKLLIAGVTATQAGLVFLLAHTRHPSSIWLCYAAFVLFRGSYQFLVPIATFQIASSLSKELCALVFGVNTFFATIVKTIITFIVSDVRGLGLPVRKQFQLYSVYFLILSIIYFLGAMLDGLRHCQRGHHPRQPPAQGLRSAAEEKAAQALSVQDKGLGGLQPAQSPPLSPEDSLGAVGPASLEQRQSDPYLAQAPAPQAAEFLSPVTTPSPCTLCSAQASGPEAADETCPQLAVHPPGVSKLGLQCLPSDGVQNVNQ
Outline: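 PC43-10 CHO cells expressing human RFC (~1.5 × 10^6) were seeded 48 h before assay. Uptake of 0.5 μM [3H]MTX was run in Hank's balanced salts for 2 min at 37 °C, with or without 10 μM unlabelled inhibitor, and stopped with ice-cold PBS. Cells were dissolved in 0.5 N NaOH, counted by scintillation and normalised to Folin-phenol protein (pmol/mg). RFC-null R2 cells gave baseline. Three experiments.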

KB [12] = assay: Induction of apoptosis in human KB cells assessed as early apoptotic cells at 1 uM after 96 hrs by Annexin V-FITC/7-AAD staining-based flow cytometry (reference value: 0.485%); type: functional
[13] = (§3) Inhibition of GARFTase in human KB cells assessed as incorporation of [14C]-glycine into [14C]-formyl GAR incubated 30 mins prior to [14C]-glycine addition measured after 16 hrs by radiometric assay in presence of azaserin; type: cell-based
Outline: (§4)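 KB cells were preincubated 1 h in folate- and glutamine-free medium with 2 nM LCV and a range of drug concentrations. Azaserine (4 μM final) was added for 30 min, then 2 mM glutamine and [14C(U)]glycine (0.1 mCi/L) for 16 h at 37 °C. TCA extracts were ether-washed and run on AG1×8 anion exchange. [14C]formyl GAR was measured per mg protein, and IC50 was set against DMSO controls; three experiments.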

KB [14] = assay: as §3; type: cell-based; outline: as §4
KB [15] = assay: Cytotoxicity against human KB cells expressing human RFC/FRalpha/PCFT after 96 hrs by CellTitre-Blue fluorescence assay in presence of thymidine; type: functional, cell-based; outline: as §2
KB [16] = assay: Cytotoxicity against human KB cells expressing human RFC/FRalpha/PCFT after 96 hrs by CellTitre-Blue fluorescence assay in presence of adenosine; type: functional, cell-based; outline: as §2
KB [17] = assay: Cell cycle arrest in human KB cells assessed as accumulation at sub-G1 phase at 1 uM after 96 hrs by propidium iodide staining-based flow cytometry (reference value: 3.5%); type: functional

Chain of Folate receptor alpha (Homo sapiens) (P15328 25-234 limits assumed): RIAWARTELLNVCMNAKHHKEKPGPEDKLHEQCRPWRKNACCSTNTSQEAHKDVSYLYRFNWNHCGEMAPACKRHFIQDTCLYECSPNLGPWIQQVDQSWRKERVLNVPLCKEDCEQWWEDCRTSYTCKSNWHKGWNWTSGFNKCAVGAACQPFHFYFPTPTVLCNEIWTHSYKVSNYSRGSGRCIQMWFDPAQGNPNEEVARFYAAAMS

Q: Which IC50 [1] does the source give for `Nc1nc2[nH]cc(CCCCc3ccc(C(=O)N[C@@H](CCC(=O)O)C(=O)O)cc3)c2c(=O)[nH]1` here?
A: 8.6 nM

Q: What about the inhibition at 1 µM (KB [2]) of the same compound?
A: > 90%

Q: And the IC50 [3]?
A: > 1000 nM

Q: And the Activity (KB [4])?
A: Active

Q: What about the IC50 [5] of the same compound?
A: 56.6 nM

Q: What about the IC50 (KB [6]) of the same compound?
A: 12.7 nM

Q: And the IC50 (R2 [7])?
A: 840 nM

Q: What about the Activity (KB [8]) of the same compound?
A: 12.9%

Q: And the IC50 (R2 [9])?
A: > 1000 nM

Q: And the Activity [10]?
A: Active

Q: What about the inhibition [11] of the same compound?
A: > 90%

Q: And the Activity (KB [12])?
A: 33.8%

Q: And the IC50 [13]?
A: 29.7 nM

Q: What about the inhibition (KB [14]) of the same compound?
A: Dose-dependent effect

Q: What about the Activity (KB [15]) of the same compound?
A: Active

Q: What about the Activity (KB [16]) of the same compound?
A: inactive

Q: And the Activity (KB [17])?
A: 36.7%

Source: ChEMBL document CHEMBL3102834, “Discovery of 5-substituted pyrrolo[2,3-d]pyrimidine antifolates as dual-acting inhibitors of glycinamide ribonucleotide formyltransferase and 5-aminoimidazole-4-carboxamide ribonucleotide formyltransferase in de novo purine nucleotide biosynthesis: implications of inhibiting …” (J Med Chem, 2013)
